Measured values from ChEMBL document CHEMBL5380775, “Visible-Light-Controlled Histone Deacetylase Inhibitors for Targeted Cancer Therapy” (J Med Chem, 2023).
Values belong to the molecule of their own block, whether it stands above or below them. Active and inactive are the calls of the source. No cut-off for these calls is given here.

Assays:
Histone deacetylase 1 [1] = target: T1, Histone deacetylase 1 (Homo sapiens, UniProt Q13547); experiment: Inhibition of human recombinant HDAC1 using Boc-Lys(Ac)-AMC as substrate incubated for 1 hrs in presence of illumination with 420 nm light by fluorescence based assay
T1 sequence (Q13547 whole entry): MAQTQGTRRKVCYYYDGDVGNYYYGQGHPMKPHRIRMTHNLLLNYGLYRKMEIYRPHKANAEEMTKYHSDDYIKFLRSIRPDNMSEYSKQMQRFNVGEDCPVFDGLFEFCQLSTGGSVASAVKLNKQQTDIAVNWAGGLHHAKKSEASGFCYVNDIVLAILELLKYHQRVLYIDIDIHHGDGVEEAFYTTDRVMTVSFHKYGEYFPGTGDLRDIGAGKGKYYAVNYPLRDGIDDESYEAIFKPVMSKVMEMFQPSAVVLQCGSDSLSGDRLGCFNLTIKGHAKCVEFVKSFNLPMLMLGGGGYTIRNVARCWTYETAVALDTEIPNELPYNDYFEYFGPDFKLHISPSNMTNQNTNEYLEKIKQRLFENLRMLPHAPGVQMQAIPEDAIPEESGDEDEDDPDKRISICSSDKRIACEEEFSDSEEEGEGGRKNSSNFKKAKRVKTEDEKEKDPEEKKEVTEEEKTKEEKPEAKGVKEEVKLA

Histone deacetylase 1 [2] = target: T1, Histone deacetylase 1; experiment: Inhibition of human recombinant HDAC1 using Boc-Lys(Ac)-AMC as substrate at 0.003 to 10 uM incubated for 1 hrs in dark by fluorescence based assay; conditions: dose 0.003-10 µM
Outline: (§1)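 Recombinant human HDAC1 at 8 ng/well with Boc-Lys(Ac)-AMC 15 μM in Tris buffer pH 8 with 0.1 mg/mL BSA. Compound 10 μM to 3 nM, 1 h at room temperature. Dark: stocks heated to 60 or 80 °C. Light: stocks preilluminated 3 min, then continuous 550 nm at 6 mW/cm². […] Fluorescence ex 380/em 460 nm, blank-subtracted.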

[3] = Stability of compound in DMSO assessed as half life at 25 to 50 uM in presence of illumination with 380 to 550 nm light; format: physicochemical; conditions: dose 25-50 µM
Outline: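 Solutions of 25–50 μM in DMSO illuminated 2 min at the cis-forming wavelength. Absorbance then followed at fixed intervals in the dark at room temperature, at the wavelength of largest isomer difference. Half-life from an exponential-decay fit.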

HeLa [4] = experiment: Anticancer activity against human HeLa cells assessed as inhibition of cell growth incubated for 48 hrs in presence of illumination with 380 nm light by MTS assay; format: functional, cell-based
Outline: (§2)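 HeLa cells in DMEM with 10% FBS, seeded at 5 × 10³ cells/well 24 h before treatment. Dark stocks heated to 60 or 80 °C. Light stocks preilluminated 3 min at 380 nm (11 mW/cm²). Stocks diluted in DMEM to 20× final, final DMSO 0.5%. Exposure 24 or 48 h. MTS read 2 h at 37 °C, absorbance 490 nm; % of nontreated cells.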

HeLa [5] = experiment: Anticancer activity against human HeLa cells assessed as inhibition of cell growth incubated for 48 hrs in dark by MTS assay; format: functional, cell-based; outline: as §2
MCF7 [6] = experiment: Cytotoxicity against human MCF7 cells assessed as reduction in cell viability at 50 uM incubated for 48 hrs in dark condition by MTS assay; format: functional, cell-based
Outline: (§3)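 HT29 and MCF7 cells in DMEM with 10% FBS, seeded at 1 × 10⁴ cells/well; compound added 24 h later. Dark stocks heated to 60 or 80 °C; light stocks preilluminated 3 min at 380 or 550 nm. Tested at 50 μM, final DMSO 0.5%, for 48 h. MTS read 2 h at 37 °C, absorbance 490 nm; viability as % of nontreated cells.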

HT-29 [7] = experiment: Cytotoxicity against human HT-29 cells assessed as reduction in cell viability at 50 uM incubated for 48 hrs in presence of illumination with 380 nm light by MTS assay; format: functional, cell-based; outline: as §3
MCF7 [8] = experiment: Cytotoxicity against human MCF7 cells assessed as reduction in cell viability at 50 uM incubated for 48 hrs in presence of illumination with 550 nm light by MTS assay; format: functional, cell-based; outline: as §3
KG-1 [9] = experiment: Cytotoxicity against human KG-1 cells assessed as reduction in cell viability at 50 uM incubated for 48 hrs in dark condition by celltiter glo assay; format: functional, cell-based
Outline: (§4)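 KG1 suspension cells grown in IMDM with 20% FBS, 1 × 10⁴ cells/well. Dark stocks heated to 60 or 80 °C; light stocks preilluminated 3 min at 380 or 550 nm. Exposure 50 μM for 48 h. CellTiter-Glo added, 10 min at room temperature, luminescence read; % of nontreated cells.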

[10] = target: Histone deacetylase (Homo sapiens) (UniProt Q13547+O15379+Q9UBN7+Q92769+Q9UQL6+Q8WUI4+Q9BY41+Q96DB2+P56524+Q9UKV0+Q969S8); experiment: Inhibition of HDAC in human HeLa cells at 50 uM incubated for 3 hrs by fluorescence based analysis; format: cell-based
Outline: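 Live-cell HDAC assay: HeLa in DMEM/10% FBS, 15 × 10³ cells/well, seeded 24 h before. Compound added at 50 μM final, either heat-relaxed to trans (60 or 80 °C, dark) or LED-illuminated 3 min. Boc-Lys(Ac)-AMC substrate at 100 μM final, 3 h at 37 °C. […] Fluorescence ex 380/em 460 nm. Activity as % of untreated cells after no-substrate blank subtraction.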

HT-29 [11] = experiment: Cytotoxicity against human HT-29 cells assessed as reduction in cell viability at 50 uM incubated for 48 hrs in presence of illumination with 550 nm light by MTS assay; format: functional, cell-based; outline: as §3
HT-29 [12] = experiment: Cytotoxicity against human HT-29 cells assessed as reduction in cell viability at 50 uM incubated for 48 hrs in dark condition by MTS assay; format: functional, cell-based; outline: as §3
KG-1 [13] = experiment: Cytotoxicity against human KG-1 cells assessed as reduction in cell viability at 50 uM incubated for 48 hrs in presence of illumination with 380 nm light by celltiter glo assay; format: functional, cell-based; outline: as §4
MCF7 [14] = experiment: Cytotoxicity against human MCF7 cells assessed as reduction in cell viability at 50 uM incubated for 48 hrs in presence of illumination with 380 nm light by MTS assay; format: functional, cell-based; outline: as §3
KG-1 [15] = experiment: Cytotoxicity against human KG-1 cells assessed as reduction in cell viability at 50 uM incubated for 48 hrs in presence of illumination with 550 nm light by celltiter glo assay; format: functional, cell-based; outline: as §4
HeLa [16] = experiment: Anticancer activity against human HeLa cells assessed as reduction in cell viability upto 100 uM incubated for 48 hrs in dark by MTS assay; format: functional, cell-based; outline: as §2
HeLa [17] = experiment: Anticancer activity against human HeLa cells assessed as inhibition of cell growth incubated for 24 hrs in dark condition by MTS assay; format: functional, cell-based; outline: as §2
Histone deacetylase 1 [18] = target: T1, Histone deacetylase 1; experiment: Inhibition of human recombinant HDAC1 using Boc-Lys(Ac)-AMC as substrate incubated for 1 hrs in presence of illumination with 550 nm light by fluorescence based assay
Histone deacetylase 1 [19] = target: T1, Histone deacetylase 1; experiment: Inhibition of human recombinant HDAC1 using Boc-Lys(Ac)-AMC as substrate at 0.003 to 10 uM incubated for 1 hrs in presence of illumination with 550 nm light by fluorescence based assay; conditions: dose 0.003-10 µM; outline: as §1
Histone deacetylase 1 [20] = target: T1, Histone deacetylase 1; experiment: Inhibition of human recombinant HDAC1 using Boc-Lys(Ac)-AMC as substrate incubated for 1 hrs in dark by fluorescence based assay
[21] = Stability of the compound assessed as half life in DMEM by HPLC analysis; format: physicochemical
Outline: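 10 mM DMSO stock illuminated 2 min (LED array plate at maximum power, e.g. 380 nm at 11 mW/cm²), then diluted to 10 μM in DMEM with 0.1% DMSO. Kept at 37 °C in an incubator in the dark; samples taken at fixed intervals and analysed by HPLC. Cis thermal half-life obtained by fitting the decay to an exponential function.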

[22] = Stability of the compound assessed as half life in buffer; format: physicochemical
Histone deacetylase 1 [23] = target: T1, Histone deacetylase 1; experiment: Inhibition of human recombinant HDAC1 using Boc-Lys(Ac)-AMC as substrate incubated for 1 hrs in presence of illumination with 380 nm light by fluorescence based assay
[24] = in the assay text read “380 nm light” for “550 nm light”

SMILES: COc1cc(F)c(/N=N/c2c(F)cc(/C=C/C(=O)NO)cc2F)c(F)c1
- half-life at up to 50 µM [3]: 218 h

SMILES: COc1ccc(/N=N/c2ccc(CCC(=O)Nc3ccccc3N)cc2)cc1
- Activity (HeLa [4]): inactive
- inhibition (HeLa [5]): inactive
- half-life at up to 50 µM [3]: 20.1 h

SMILES: COc1ccc(/N=N/c2ccc(/C=C/C(=O)Nc3cc(-c4cccs4)ccc3N)cc2)cc1
- Activity (MCF7 [6]): inactive
- Activity (HT-29 [7]): Active
- Activity (MCF7 [8]): Active
- Activity (KG-1 [9]): inactive
- inhibition [10]: Active
- Activity (HeLa [16]): inactive
- Activity (HT-29 [11]; [24]): Active
- Activity (HT-29 [12]): inactive
- Activity (KG-1 [13]): Active
- Activity (MCF7 [14]): Active
- inhibition (HeLa [17]): inactive
- half-life at up to 50 µM [3]: 4.5 h
- Activity (KG-1 [15]): Active

SMILES: CN(C)c1ccc(/N=N/c2ccc(C(=O)Nc3ccccc3N)cc2)cc1
- half-life at up to 50 µM [3]: 0.0717 h

SMILES: COc1ccc(/N=N/c2ccc(C(=O)Nc3ccccc3N)cc2)cc1
- inhibition (HeLa [5]): inactive
- half-life at up to 50 µM [3]: 20.8 h

SMILES: COc1ccc(/N=N/c2ccc(/C=C/C(=O)NO)cc2)cc1
- half-life at up to 50 µM [3]: 2.7 h
- half-life [22]: 2.7 h

SMILES: COc1ccc(/N=N/c2ccc(C(=O)NO)cc2)cc1
- half-life at up to 50 µM [3]: 18.7 h

SMILES: COc1ccc(/N=N/c2ccc(/C=C/C(=O)Nc3ccccc3N)cc2)cc1
- Activity (MCF7 [6]): inactive
- Activity (HT-29 [7]): Active
- Activity (MCF7 [8]): Active
- Activity (KG-1 [9]): inactive
- half-life [21]: 0.667 h
- inhibition [10]: Active
- Activity (HeLa [16]): inactive
- Activity (HT-29 [11]; [24]): Active
- Activity (HT-29 [12]): inactive
- Activity (KG-1 [13]): Active
- Activity (MCF7 [14]): Active
- half-life at up to 50 µM [3]: 3.1 h
- Activity (KG-1 [15]): Active

Now from value to molecule, other results behind:

- IC50 (Histone deacetylase 1 [1]): 1200 nM
- inhibition (Histone deacetylase 1 [2]): inactive
- half-life at up to 50 µM [3]: 5.4 h
SMILES: CN(C)c1cc(F)c(/N=N/c2c(F)cc(/C=C/C(=O)Nc3ccccc3N)cc2F)c(F)c1

- inhibition (Histone deacetylase 1 [2]): inactive
- half-life at up to 50 µM [3]: 13.8 h
SMILES: COc1cc(Cl)c(/N=N/c2c(Cl)cc(/C=C/C(=O)Nc3ccccc3N)cc2Cl)c(Cl)c1

- inhibition [10]: Active
- half-life at up to 50 µM [3]: 178 h
SMILES: COc1cc(F)c(/N=N/c2c(F)cc(/C=C/C(=O)Nc3ccccc3N)cc2Cl)c(Cl)c1
- Activity (MCF7 [6]): inactive
- Activity (HT-29 [7]): Active
- Activity (MCF7 [8]): Active
- Activity (KG-1 [9]): inactive
- inhibition (HeLa [5]): inactive
- Activity (HT-29 [11]): Active
- Activity (HT-29 [12]): inactive
- Activity (KG-1 [13]): Active
- Activity (MCF7 [14]): Active
- Activity (KG-1 [15]): Active

- inhibition (Histone deacetylase 1 [18]): inactive
- inhibition (Histone deacetylase 1 [19]): inactive
- inhibition (Histone deacetylase 1 [20]): inactive
- inhibition (Histone deacetylase 1 [2]): inactive
- half-life at up to 50 µM [3]: 8.3 h
SMILES: COc1cc(Cl)c(/N=N/c2c(Cl)cc(C(=O)Nc3ccccc3N)cc2Cl)c(Cl)c1

- half-life at up to 50 µM [3]: 4.3 h
SMILES: COc1ccc(/N=N/c2ccc(/C=C/C(=O)Nc3ccccc3N)cc2Cl)c(Cl)c1
- inhibition (HeLa [4]): inactive
- inhibition (HeLa [5]): inactive

- IC50 (Histone deacetylase 1 [1]): 5000 nM
- half-life at up to 50 µM [3]: 0.135 h
SMILES: CN(C)c1cc(Cl)c(/N=N/c2c(Cl)cc(/C=C/C(=O)Nc3ccccc3N)cc2Cl)c(Cl)c1

- half-life [21]: 113 h
- inhibition [10]: Active
- half-life at up to 50 µM [3]: 1010 h
SMILES: COc1cc(F)c(/N=N/c2c(F)cc(C(=O)Nc3ccccc3N)cc2F)c(F)c1
- Activity (MCF7 [6]): inactive
- Activity (HT-29 [7]): Active
- Activity (MCF7 [8]): Active
- Activity (KG-1 [9]): inactive
- Activity (HT-29 [11]): Active
- Activity (HT-29 [12]): inactive
- Activity (KG-1 [13]): Active
- Activity (MCF7 [14]): Active
- Activity (KG-1 [15]): Active

- inhibition [10]: Active
- half-life at up to 50 µM [3]: 223 h
SMILES: COc1cc(F)c(/N=N/c2c(F)cc(/C=C/C(=O)Nc3ccccc3N)cc2F)c(F)c1
- Activity (MCF7 [6]): inactive
- Activity (HT-29 [7]): Active
- Activity (MCF7 [8]): Active
- Activity (KG-1 [9]): inactive
- inhibition (HeLa [5]): inactive
- Activity (HT-29 [11]): Active
- Activity (HT-29 [12]): inactive
- Activity (KG-1 [13]): Active
- Activity (MCF7 [14]): Active
- Activity (KG-1 [15]): Active

- IC50 (Histone deacetylase 1 [23]): 460 nM
- half-life at up to 50 µM [3]: 9.9 h
SMILES: COc1ccc(/N=N/c2ccc(/C=C/C(=O)Nc3ccccc3N)cc2F)c(F)c1
- inhibition (HeLa [4]): inactive
- inhibition (HeLa [5]): inactive
